Data taken from ChEMBL document CHEMBL1799940, “Isolation and synthesis of antiproliferative eupolauridine alkaloids of Ambavia gerrardii from the Madagascar Dry Forest” (J Nat Prod, 2011).

How the values were obtained:
A2780 = assay: Antiproliferative activity against human A2780 cells after 2 days by Alamar Blue assay; assay type: functional, cell-based; conditions: A2780, 48 h
Method in brief: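 Drug-sensitive human ovarian cancer cell line; samples delivered in 1 μL of 100% DMSO per well rather than 20 μL of 1:1 DMSO–H2O. Otherwise run by a previously reported protocol.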

NCI-H460 = assay: Antiproliferative activity against human H460 cells after 96 hrs by Cell Titre-Glo luminescent assay; assay type: functional, cell-based; conditions: NCI-H460, 96 h

Compound	IC50 (A2780) [µM]	IC50 (NCI-H460) [µM]
Oc1ccc2c(c1)-c1nccc3ccnc-2c13	12.7	> 10
COc1ccc2c(c1)-c1c3c-2nccc3cc[n+]1[O-]	54.3	> 10
COc1cccc2c1-c1nccc3ccnc(c13)C2=O	10.3	0.57
[O-][n+]1ccc2ccnc3c2c1-c1ccccc1-3	3.5	1.77
COc1ccc2c(c1)-c1nccc3ccnc-2c13	11.1	> 10
COc1ccc2c(c1)-c1nccc3cc[n+]([O-])c-2c13	50.3	> 100
c1ccc2c(c1)-c1nccc3ccnc-2c13 [EUPOLAURIDINE]	35.7	> 100
O=C1c2ccccc2-c2nccc3ccnc1c23 [SAMPANGINE]	0.6	0.58
